Measurements pooled from the literature.
Protocols differ between the studies behind these lines.
Target: Tyrosine-protein kinase Yes (YES1, Homo sapiens, UniProt P07947)

Cc1ccc(C(=O)Nc2ccc(CN3CCN(C)CC3)c(C(F)(F)F)c2)cc1C#Cc1cnc2cccnn12
remaining activity (enzyme activity; 23.5 nM): 34%

Oc1cccc(-c2nc(N3CCOCC3)c3oc4ncccc4c3n2)c1
remaining activity (enzyme activity; inhibitor; 10 µM): 92%

CC(=O)c1c(NS(C)(=O)=O)c2cc(-c3ccc(Cl)cc3)c(-c3ccc(Cl)cc3Cl)nc2n(C)c1=O
remaining binding (cell-free assay; competition with immobilised ligand; 1 µM): 96%

CC(C)(C)c1nc(-c2cccc(NS(=O)(=O)c3c(F)cccc3F)c2F)c(-c2ccnc(N)n2)s1
remaining activity (enzyme activity; inhibitor; radiometric; 1 µM): 105%

Nc1nc(NC2CCCCC2)sc1C(=O)c1ccccc1
remaining activity (enzyme activity; inhibitor; 10 µM): 114%

COc1cc(/C=C/C(=O)CC(=O)/C=C/c2ccc(O)c(OC)c2)ccc1O
activity vs control (enzyme activity; inhibitor; 1 µM): 62%

FC(F)c1nc2ccccc2n1-c1nc(N2CCOCC2)nc(N2CCOCC2)n1
remaining activity (enzyme activity; inhibitor; 10 µM): 72%

O=C1Nc2ccc(Cl)cc2C1=Cc1cc(Cl)c(O)c(Cl)c1
remaining signal (cell-free assay; 0.5 µM): 78.3%

N#CC1(c2ccccn2)CCN(Cc2cc(C(=O)N3CCCC3)c(=O)n3ccccc23)CC1
remaining binding (cell-free assay; competition with immobilised ligand; 1 µM): 84%

COc1cccc2c(NCc3ccccc3)nc(-n3c(N)nc4ccccc43)nc12
inhibition (target engagement in cells; inhibitor; chemoproteomics; 20 mM): -2.4%

CC(C)(O)c1cncc(-c2nc3ccc(F)cc3n2C2CC2)c1
remaining binding (cell-free assay; competition with immobilised ligand; 1 µM): 100%

CNC(=O)c1cc(Oc2ccc(NC(=O)Nc3ccc(Cl)c(C(F)(F)F)c3)cc2)ccn1
remaining signal (cell-free assay; 0.5 µM): 82.8%

O=C(Nc1cnn(-c2csc(C(=O)NC3COC3)c2)c1)Nc1c(F)cccc1Cl
remaining activity (enzyme activity; inhibitor; 5 µM): 91%

CCOc1cc(-c2nncn2C)ccc1Nc1ncc2cc(C)nc(NCC(C)(C)C)c2n1
inhibition (enzyme activity; inhibitor; FRET; 1 µM): 22%

Cc1cnc(NC2CCOCC2)nc1-n1cnc(C(=O)NC(CN)c2cc(F)cc(Cl)c2)c1 (stereo not shown)
remaining activity (enzyme activity; inhibitor; radiometric; 1 µM): 97%

COc1cc2ncnc(Nc3ccc(Oc4ccccc4)c(C)c3C)c2cc1OC
inhibition (enzyme activity; inhibitor; 1 µM): 88%

FC(F)(F)Oc1cccc(-c2cnc3ccc(-c4ccncc4)nn23)c1
activity vs control (enzyme activity; inhibitor; radiometric; 1 µM): 82%

CC/C(=N\NC(=O)NCc1cccc(O)c1)c1ccc(O)c(C)c1O
inhibition (enzyme activity; inhibitor; 0.1 µM): 4.5%

c1ccc(CNc2nc(N3CCOc4ccccc43)nc3c2CCCC3)cc1
inhibition (target engagement in cells; inhibitor; chemoproteomics; 20 mM): -4.3%

CCC(=O)N[C@H]1CC[C@@H](C(=O)N(C)c2ccc(-c3nc4ccccc4o3)cc2)C1
remaining binding (cell-free assay; competition with immobilised ligand; 1 µM): 82%

CN1CC(Oc2cnc(C#N)cc2-c2ccn3nc(NC(=O)C4CC4)cc3c2)C1
inhibition (enzyme activity; inhibitor; 1 µM): 86%

Cc1noc([C@H]2C[C@@H](c3ccc(C(F)(F)F)cc3)CN(C(=O)N3CCS(=O)(=O)C3)C2)n1
remaining binding (cell-free assay; competition with immobilised ligand; 1 µM): 100%

Cc1ccc(C(=O)NCc2ccsc2)cc1C#Cc1cn(C(C)C)c2ncnc(N)c12
activity vs control (enzyme activity; inhibitor; 1 µM): 2%

COCCOc1nc(-c2ccc(Cl)nc2)nc2c1CN(C(=O)c1ncn3ccccc13)CC2
remaining binding (cell-free assay; competition with immobilised ligand; 0.1 µM): 100%

CCN(CC)CCNC(=O)c1c(C)[nH]c(/C=C2\C(=O)Nc3ccc(F)cc32)c1C
inhibition (enzyme activity; inhibitor; 0.3 µM): 69%

Cc1ccc(Nc2nccc(N(C)c3ccc4c(C)n(C)nc4c3)n2)cc1S(N)(=O)=O
remaining signal (cell-free assay; 0.5 µM): 52.6%

COc1cc(Nc2cnc(C#N)c(O[C@H](C)CN(C)C)n2)ncc1-c1cnn(C)c1
remaining activity (enzyme activity; inhibitor; radiometric; 10 µM): 39%

C[C@@H](c1cccc(C#N)c1)n1cc(Cl)cc(C(N)=O)c1=N
remaining binding (cell-free assay; competition with immobilised ligand; 1 µM): 93%

CCCOc1ccc(OC)c(F)c1C(=O)c1ccc(C(=O)N[C@@H]2CNC[C@H]2NC(=O)c2ccc3[nH]ncc3c2)cc1
remaining activity (enzyme activity; inhibitor; 10 µM): 41%

O=C(O)[C@H]1[C@H](Cn2nnc3ccccc3c2=O)CC[C@@H]1C(=O)c1ccc(OCCC2CCOCC2)cc1
remaining binding (cell-free assay; competition with immobilised ligand; 1 µM): 100%

O=C(Nc1cnn(-c2csc(C(=O)NC3COC3)c2)c1)Nc1ccccc1Cl
remaining activity (enzyme activity; inhibitor; 5 µM): 96.5%
